T cruzi repl: inhibitors of intracellular T. cruzi growth, primary screen, luminescence, NIH3T3 host cells. T. cruzi beta-gal in NIH3T3, 90 h. inhibition, % (concentration not given with the values). 300,000 compounds, 1.4% hits;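 active = mean inhibition across valid replicates above about 55%, limit read from the data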;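 also: signal also drops with host cell toxicity which is not excluded here; 0% = plate median of DMSO wells and 100% = zero luminescence signal; higher percent means less beta-gal luminescence so fewer parasites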
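Assay system: NIH/3T3 fibroblasts plus reporter T. cruzi. Amount: NIH/3T3 cells, 5,000 per well. Buffer or medium: DMEM, 2% fetal bovine serum. Doses: compound pinned at 50 nL/well, DMSO. Schedule: ≥90 h infection period, 3 h prior cell attachment. Signal: luminescent β-galactosidase signal after 60 min lysis. Read-out: parasite load inhibition, %.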
CSC inhib: cancer stem cell viability inhibitors, primary screen, luminescence; cancer stem cell-like cells viability; inhibition, % at 7.5 µM; 300,000 compounds, 1.1% hits; AID 2717, 2010; in the data active = inhibition above about 75%; tested in HMLE shEcad cells
Beta cell apopt: inhibitors of cytokine-induced beta cell apoptosis, primary screen, luminescence; INS-1E cytokine-induced death, ATP luminescence, 48 h; percent of positive-control rescue, neutral wells zero; protection from apoptosis, % (test concentration not listed); 300,000 compounds, 0.8% hits;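 active = Every replicate reaches about 75%, or at least half do and their mean reaches it too, limit read from the data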;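 also: 0% = cytokine-treated negative control wells and 100% = positive control rescue; higher means more ATP so stronger rescue from cytokine killing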
Mot1-301 SUMO: yeast Mot1-301 growth rescue at high temperature, primary screen, SUMOylation pathway inhibitor project, S. cerevisiae, ATP luminescence, 38.5C; S. cerevisiae Mot1-301 growth rescue; percent above DMSO median, 100 means doubled; growth rescue, % at 18.8 µM; 320,000 compounds, 1% hits; AID 2716, 2010;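 active = every valid replicate shows activation above 250% relative to neutral control wells; inactive = the rest, any valid replicate at or below 250%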;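 also: OY570 slx delta 5 strain wells were the positive control but not used for scaling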
WT yeast gro inh: growth inhibition of WT strain, primary screen, mitochondrial fusion inhibitor project, WT and mutant strains, chemical genetic; mitochondrial fusion phenotypic screen; inhibition, % at 10 µM; 190,000 compounds, 2.1% hits; in the data active = inhibition above about 58%; tested in S. cerevisiae
Efflux pump inh: inhibitors of Candida efflux pumps in yeast, primary screen, S. cerevisiae, Nile Red, multiplex; S. cerevisiae Candida pump triplex; inhibition, % at 10 µM; 330,000 compounds, 0.44% hits; AID 485275, 2010;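 active = plate passing quality check with inhibition over a set limit, or well fluorescence over plate mean plus 4 SD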;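 also: Nile Red retained in pooled yeast measured as flow cytometry median fluorescence; 0% = buffer negative control and 100% = Enniatin B positive control; higher means more Nile Red kept so more efflux inhibition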
Mot1 SUMO dose: growth restoration of Mot1-301 yeast on galactose, dose response, SUMO pathway inhibitor project, whole organism, S. cerevisiae, ATP luminescence, cherry-picked samples. shares compounds with Mot1-301 SUMO. S. cerevisiae Mot1-301 galactose growth, 24 h; -100 = growth of slx-deleted rescue strain. growth activity, percent, % at 42 µM. 2,300 tested, under 10 active. AID 493004, 2010;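 active = Signal drops as the depositor expects, and the fitted half-maximal dose is no more than ten times the top valid tested dose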;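 also: more negative values mean stronger growth rescue toward the control strain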
Numbers without * were called inactive; . = no result shown; + = active, no number; [ ] = remark or other dose. Hits are enriched below; roughly 4.8% of the tested compounds scored in any of these assays.

SMILES | T cruzi repl | CSC inhib | Beta cell apopt | Mot1-301 SUMO | WT yeast gro inh | Efflux pump inh | Mot1 SUMO dose
CN(Cc1ccc(C(C)(C)C)cc1)C(=O)c1ccc2c(=O)n3c(nc2c1)CCC3 | 14 | -10 | -2 | 399* | . | 0 | 0
Cc1ccc(S(=O)(=O)/N=C2\C=C(Nc3cccc(C(=O)O)c3)C(=O)c3ccccc32)cc1 | 7 | . | 21 | -29 | . | 0 | .
CN(C)CC(=O)N1c2ccccc2CCc2ccc(NC(=O)c3ccc(N)cc3)cc21 | 18 | -11 | 0 | 3 | 3 | 0 | .
O=C(CN1CCN(C(=O)c2ccccc2)CC1)Nc1ncc(Br)cc1Br | 6 | . | -8 | + | -6 | 0 | 0
CCOCCc1nnc(NC(=O)CS(=O)(=O)c2ccc(C)cc2)s1 | 4 | -7 | . | -5 | . | 0 | .
Cc1ccc(C2=CC(=O)C[C@H](c3ccc4c(c3)OCO4)C2)cc1 | . | 42 | -3 | 0 | . | 0 | .
COc1ccc(OC)c(NC(=O)CN(C)S(=O)(=O)c2ccc(Cl)cc2)c1 | -13 | -5 | -1 | 415* | -14 | 0 | 0
CCOCCCNC(=O)C(c1ccc(OC)cc1)N(Cc1cccs1)C(=O)c1ccccn1 (stereo not given) | . | 0 | -2 | 522* | 24 | 0 | -1
O=C(Nc1ccccc1Br)C(=O)N1CCCC1 | -20 | . | 2 | -13 | -4 | 0 | .
COc1c(C)cc(C(=O)C2CCCN(Cc3ccc(Oc4ncccn4)cc3)C2)cc1C (stereo not given) | 33 | . | 5 | -6 | -3 | 0 | .
Cc1ccc(Cl)cc1N1CCN(C(=O)C2CCN(S(C)(=O)=O)CC2)CC1 | 19 | 8 | -1 | -12 | 9 | 0 | .
O=c1[nH]cnc2cc(Cl)ccc12 | -9 | . | -3 | + | -36 | 0 | 0[21 µM]
CCn1cc(C(=O)OC)c(=O)c2cc(S(=O)(=O)N(C)C3CCCCC3)ccc21 | 3 | -13 | -4 | 10 | -9 | 0 | .
S=c1[nH]nc(-c2ccco2)n1-c1ccc(Br)cc1 | . | -16 | -3 | 532* | . | 0 | 1
Oc1ccc(N=Nc2ccccc2-c2nn[nH]n2)c(O)c1 | 3 | . | . | -22 | . | 0 | .
CC(C)(C)c1ccc(CN(Cc2ccccc2)C(c2ccccn2)c2nnnn2C(C)(C)C)cc1 (stereo not given) | 62* | 26 | 44 | 505* | 22 | 0 | 0
Cc1ccc(CN(C)C(=O)c2ccc3c(c2)NC(=O)CS3)o1 | -8 | -12 | -12 | 364* | . | 0 | 0
COc1ccccc1CN(Cc1cccnc1)S(=O)(=O)c1ccc(-n2cnnn2)c(OC)c1 | 35 | -8 | 4 | -15 | . | 0 | .
N#Cc1cc2c(nc1SCc1cccnc1)CCC2 | 10 | 21 | -3 | + | 4 | 0 | 0
CC(SC#N)C(=O)C12CC3CC(CC(C3)C1)C2 (stereo not given) | -2 | 14 | -20 | 386* | -4 | 0 | -1
COc1ccc(-c2cc(C(=O)N3CCc4ccccc4C3)no2)cc1 | 4 | -2 | -4 | 43 | 31 | 0 | .
CCCC(=O)Nc1cc2c(cc1C(=O)c1ccccc1)OCCO2 | 12 | -5 | 3 | -16 | 6 | 0 | .
Cc1ccc(S(=O)(=O)NC2CCCCCCC2)cc1 | 1 | -20 | 4 | 454* | . | 0 | 1
O=C(O)Cc1sc(Nc2ccccc2)nc1-c1cccs1 | 5 | 10 | -4 | 415* | . | 0 | -1
Cc1ccc(C)c(NC(NC(=O)c2ccccn2)C(Cl)(Cl)Cl)c1 (stereo not given) | -4 | -4 | -4 | 982* | -21 | 0 | 0
SMILES | T cruzi repl | CSC inhib | Beta cell apopt | Mot1-301 SUMO | WT yeast gro inh | Efflux pump inh | Mot1 SUMO dose
c1cncc(CNc2nc(-c3cccnc3)nc3ccccc23)c1 | 4 | 0 | 5 | 55 | . | 0 | .
O=C(CN1CCOCC1)Nc1cccc(C(F)(F)F)c1 | -29 | -19 | -11 | -3 | . | 0 | .
O=S(=O)(Nn1c(O)c(C=C2N=c3ccccc3=N2)sc1=S)c1ccccc1 | -8 | 17 | 2 | 908* | . | 0 | 1
CNC(=O)c1ccccc1S(=O)c1ccccc1COC(C)=O (stereo not given) | -6 | -7 | 1 | 384* | . | 0 | 0
Cc1[nH]c(C)c(S(=O)(=O)NCC(C)c2ccccc2)c1C(=O)N1CCCCC1 (stereo not given) | 2 | 7 | -1 | 497* | . | 0 | 0
C(=N\n1cnnc1)/c1ccc(OCc2ccccc2)cc1 | . | 4 | -1 | -1 | 37 | 0 | .
Cc1cc(S(=O)(=O)NCC(C)C)ccc1OCC(=O)N1CCOCC1 | -8 | -13 | -11 | 867* | -3 | 0 | 0
CCCCNS(=O)(=O)c1ccc2c(c1)oc(=O)n2CC(=O)OCC | 1 | -6 | . | 540* | 7 | 0 | 0
CSCCC(C(=O)OC1CCOC1=O)N1C(=O)c2ccccc2C1=O (stereo not given) | -7 | -4 | . | 7 | -4 | 0 | .
NC(=O)C1CCCN(C(=S)Nc2cccc3ccccc23)C1 (stereo not given) | 1 | -5 | 1 | 909* | 9 | 0 | 0
CCCCOC(=O)c1nc(Cl)c(Cl)c(N)c1Cl | -6 | 5 | -7 | 166 | -7 | 0 | .
NNC(=O)c1oc2nc(-c3ccccc3)cc(-c3ccccc3)c2c1N | 17 | 20 | 11 | 477* | . | 1 | 0
Cc1cc(=O)n2[nH]c(-c3ccc(F)cc3)nc2n1 | -6 | -3 | 8 | 551* | 2 | 0 | 0
COc1cc(/C=N/N2CCN(c3ccccc3)CC2)cc(OC)c1OC(C)=O | 0 | -16 | 1 | -1 | . | 0 | .
Cc1cc(C(F)F)n2ncc(C(=O)NCCc3ccc(Cl)cc3)c2n1 | 28 | 19 | 0 | 540* | 24 | 0 | 0
CN(C)c1cccc(C(=O)Nc2cc(C(F)(F)F)ccc2-n2cnc3ccccc32)c1 | 11 | 13 | 1 | 400* | 20 | 1 | 0
COc1ccc(CNC(=O)c2cncc(Br)c2)cc1 | -4 | -17 | -4 | 1 | . | 0 | .

Assay outcomes (PubChem)
